The text below walks through data of ChEMBL document CHEMBL1126031, “1,2,3-trisubstituted cyclopropanes as conformationally restricted peptide isosteres: application to the design and synthesis of novel renin inhibitors” (J Med Chem, 1992).

Data set [1] has as its target T1, Renin (Homo sapiens, UniProt P00797).
T1 sequence (P00797 whole entry): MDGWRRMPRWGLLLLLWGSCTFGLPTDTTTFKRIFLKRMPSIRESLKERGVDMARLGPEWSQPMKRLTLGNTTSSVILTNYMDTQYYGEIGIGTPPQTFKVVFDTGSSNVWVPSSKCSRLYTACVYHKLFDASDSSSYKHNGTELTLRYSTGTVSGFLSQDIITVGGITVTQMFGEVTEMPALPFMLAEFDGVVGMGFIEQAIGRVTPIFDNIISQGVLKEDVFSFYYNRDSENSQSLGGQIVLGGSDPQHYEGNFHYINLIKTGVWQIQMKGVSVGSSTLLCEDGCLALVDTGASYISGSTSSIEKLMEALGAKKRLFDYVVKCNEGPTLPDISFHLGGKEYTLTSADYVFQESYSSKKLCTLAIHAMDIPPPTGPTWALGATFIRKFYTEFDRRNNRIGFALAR
As to the kind of experiment: In vitro potency against human plasma renin at pH 7.4. The data set is classed as cell-free. Put shortly: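 Renin in human plasma, assayed at pH 7.4 by a procedure from earlier work.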

The nature of data set [2]: Half life of the compound.
The target of data set [3] is T1, Renin. As to the kind of experiment: In vitro inhibition of purified human renin at a pH of 6.0. The procedure, abridged: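 Purified human renin, assayed at pH 6.0 by a procedure from earlier work.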
Another data set deals with T2, Renin (Homo sapiens) (UniProt P00797).
T2 sequence (whole entry): T1 sequence (P00797 whole entry)
As to the kind of experiment: In vitro potency to inhibit human plasma renin at a pH of 7.4 and at 1*10e-6 M concentration. The data set is classed as cell-free.

Molecules are shown by their SMILES.

On to `CC(C)C[C@H](O)[C@H](O)[C@H](CC1CCCCC1)NC(=O)[C@H](Cc1cscn1)NC(=O)[C@H]1[C@H](C(=O)N2CCOCC2)[C@@H]1c1ccccc1`, for which the IC50 at Renin [1] was found to be 20 nM; at Renin [3], 0.7 nM. The same molecule gave a half-life in data set [2] of more than 5 h.
Molecule `CC(C)C[C@H](O)[C@H](O)[C@H](CC1CCCCC1)NC(=O)[C@H](Cc1cscn1)NC(=O)[C@@H]1[C@H](Cc2ccccc2)[C@H]1C(=O)N1CCOCC1` had an IC50 against Renin [3] of 120 nM.
At Renin [3], `CC(C)C[C@H](O)[C@H](O)[C@H](CC1CCCCC1)NC(=O)[C@H](Cc1cscn1)NC(=O)[C@@H]1[C@@H](C(=O)N2CCOCC2)[C@H]1c1ccccc1` yielded an IC50 of 120 nM.
For the molecule `CC(C)C[C@H](O)[C@H](O)[C@H](CC1CCCCC1)NC(=O)[C@H](Cc1cscn1)NC(=O)C1[C@@H](c2ccccc2)[C@H]1c1ccccc1` (stereo not given in full), the IC50 against Renin [1] came out at 810 nM; against Renin [3] it was 1.1 nM.
As for `CC(C)C[C@@H]1[C@H](C(=O)N[C@@H](Cc2cscn2)C(=O)N[C@@H](CC2CCCCC2)[C@@H](O)[C@@H](O)CC(C)C)[C@H]1C(=O)N1CCOCC1`, the IC50 at Renin [3] was 33 nM.
As for `CC(C)C[C@H](O)[C@H](O)[C@H](CC1CCCCC1)NC(=O)[C@H](Cc1cscn1)NC(=O)[C@H](CC(=O)N1CCOCC1)Cc1ccccc1`, the IC50 against Renin [3] is 150 nM.
Turning to `CCOC(=O)N[C@@H](Cc1ccc(I)cc1)C(=O)N[C@@H](CC(C)C)C(=O)N[C@@H](CC1CCCCC1)[C@@H](O)[C@@H](O)CC(C)C`, the IC50 against Renin [1] stood at 300 nM; on Renin [3], 2.4 nM.
`CC(C)C[C@H](O)[C@H](O)[C@H](CC1CCCCC1)NC(=O)[C@H](Cc1cscn1)NC(=O)[C@H]1[C@H](Cc2ccccc2)[C@@H]1C(=O)N1CCOCC1`: the results for the concentration for half-maximal inhibition (IC50) at Renin [1] and against Renin [3] were 370 nM and 10 nM, respectively.
Turning to `CC[C@H]1[C@@H](C(=O)N[C@@H](Cc2cscn2)C(=O)N[C@@H](CC2CCCCC2)[C@@H](O)[C@@H](O)CC(C)C)[C@@H]1C(=O)N1CCOCC1`, the IC50 came to 610 nM on Renin [1] and 16 nM at Renin [3].
On Renin [3], `CC[C@@H]1[C@H](C(=O)N[C@@H](Cc2cscn2)C(=O)N[C@@H](CC2CCCCC2)[C@@H](O)[C@@H](O)CC(C)C)[C@H]1C(=O)N1CCOCC1` displayed an IC50 of 92 nM.
Turning to `CC(C)C[C@H](O)[C@H](O)[C@H](CC1CCCCC1)NC(=O)[C@H](Cc1cscn1)NC(=O)[C@H]1[C@H](C(=O)N2CCOCC2)[C@H]1c1ccccc1`, the IC50 on Renin [3] amounted to 200 nM.
With `CC(C)C[C@H](O)[C@H](O)[C@H](CC1CCCCC1)NC(=O)[C@H](Cc1cscn1)NC(=O)[C@@H]1[C@@H](C(=O)N2CCOCC2)[C@@H]1c1ccccc1`, the IC50 against Renin [3] turned out to be 120 nM.
As for `CC(C)C[C@H](O)[C@H](O)[C@H](CC1CCCCC1)NC(=O)[C@H](Cc1cscn1)NC(=O)C(Cc1ccccc1)Cc1ccccc1`, the figures for the IC50 at Renin [1] and against Renin [3] were 54 nM and 0.47 nM, respectively.
The like results for `CC(C)C[C@H](O)[C@H](O)[C@H](CC1CCCCC1)NC(=O)[C@H](Cc1cscn1)NC(=O)[C@@H](CC(=O)N1CCOCC1)Cc1ccccc1` were, in that order, 8.3 nM and 0.36 nM.
Regarding `CC(C)C[C@@H]1[C@@H](C(=O)N[C@@H](Cc2cscn2)C(=O)N[C@@H](CC2CCCCC2)[C@@H](O)[C@@H](O)CC(C)C)[C@@H]1C(=O)N1CCOCC1`, the IC50 against Renin [1] is 41 nM; against Renin [3], 2.1 nM.
Molecule `CC(C)C[C@H](O)[C@H](O)[C@H](CC1CCCCC1)NC(=O)[C@H](Cc1cscn1)NC(=O)[C@H]1[C@@H](Cc2ccccc2)[C@@H]1C(=O)N1CCOCC1` returned an IC50 against Renin [3] of 27 nM.
For `CC(C)C[C@H]1[C@H](C(=O)N[C@@H](Cc2cscn2)C(=O)N[C@@H](CC2CCCCC2)[C@@H](O)[C@@H](O)CC(C)C)[C@H]1C(=O)N1CCOCC1`, the IC50 against Renin [3] amounted to 44 nM.
As for `CC(C)C[C@H]1[C@@H](C(=O)N[C@@H](Cc2cscn2)C(=O)N[C@@H](CC2CCCCC2)[C@@H](O)[C@@H](O)CC(C)C)[C@@H]1C(=O)N1CCOCC1`, the IC50 on Renin [1] is more than 1000 nM; against Renin [3], 19 nM. This molecule gave an inhibition at Renin (Homo sapiens) of 46%.
As for `CC(C)C[C@H](O)[C@H](O)[C@H](CC1CCCCC1)NC(=O)[C@H](Cc1cscn1)NC(=O)[C@@H]1[C@@H](Cc2ccccc2)[C@H]1C(=O)N1CCOCC1`, the IC50 at Renin [1] was more than 1000 nM; against Renin [3], 25 nM. For the same molecule, the inhibition on Renin (Homo sapiens) worked out at 30%.
Regarding `CC[C@@H]1[C@@H](C(=O)N[C@@H](Cc2cscn2)C(=O)N[C@@H](CC2CCCCC2)[C@@H](O)[C@@H](O)CC(C)C)[C@@H]1C(=O)N1CCOCC1`, the IC50 was 230 nM at Renin [1] and 10 nM at Renin [3].
Turning to `CC[C@H]1[C@H](C(=O)N[C@@H](Cc2cscn2)C(=O)N[C@@H](CC2CCCCC2)[C@@H](O)[C@@H](O)CC(C)C)[C@H]1C(=O)N1CCOCC1`, the IC50 at Renin [3] worked out at 200 nM.

Usually IC50 stands for the concentration that gives 50% inhibition. A lower IC50 goes with greater potency in that assay. In general, half-life refers to the time needed for the level to fall by half in the phase considered. High values mean slow decline, low ones rapid decline. Broadly, the inhibition is the drop in the measured response relative to a control, in per cent.
